Experimental data gathered from unrelated publications.
Lines come from different studies, so protocols differ. In brackets after ≈: the same amount, converted by molar mass.

| SMILES | tested on | assay | system | setting | measurement | value |
| --- | --- | --- | --- | --- | --- | --- |
| CC(C)/N=c1\cc2n(-c3ccc(Cl)cc3)c3ccccc3nc-2cc1Nc1ccc(Cl)cc1 | Mycobacteroides abscessus | microbial growth | – | clinical isolate | MIC | 3.75 µM (≈ 1.78 µg/mL) |
| CN(C)c1cc(NC(=O)Cc2ccn(C)n2)c(O)c2c1C[C@H]1C[C@H]3[C@H](N(C)C)C(O)=C(C(N)=O)C(=O)[C@@]3(O)C(O)=C1C2=O | Mycobacteroides abscessus | microbial growth, resazurin | ATCC19977 | – | IC50 | 0.86 µg/mL |
| OC(C#Cc1ccc(F)c(F)c1)c1cccc(Cl)c1 (stereo not shown) | Pseudomonas aeruginosa | microbial growth, absorbance | – | 10 µM, 24 h | activity vs control | 96% |
| O=C(O)CO/N=c1\cc2n(-c3ccc(Cl)cc3)c3ccccc3nc-2cc1Nc1ccc(Cl)cc1 | Mycobacteroides abscessus | microbial growth | – | clinical isolate | MIC | > 30 µM |
| OC(C#Cc1ccc(F)c(F)c1)c1ccccc1 (stereo not shown) | Pseudomonas aeruginosa | microbial growth, absorbance | – | 100 µM, 24 h | activity vs control | 97% |
| CN(C)c1cc(NC(=O)Cc2cccnn2)c(O)c2c1C[C@H]1C[C@H]3[C@H](N(C)C)C(O)=C(C(N)=O)C(=O)[C@@]3(O)C(O)=C1C2=O | Mycobacteroides abscessus | microbial growth, resazurin | ATCC19977 | – | IC50 | 1.67 µg/mL |
| O=C1CC[C@H](N2Cc3cc(N4CCN(CC5CCN(c6ccc([C@@H]7c8ccc(O)cc8CC[C@@H]7c7ccccc7)cc6)CC5)CC4)ccc3C2=O)C(=O)N1 | T47D | cell growth or viability, ATP luminescence | – | 5 days | GI50 | 4.5 nM |
| Cc1ccccc1C(=O)C#Cc1ccc(F)c(F)c1 | Pseudomonas aeruginosa | microbial growth, absorbance | – | 10 µM, 24 h | activity vs control | 101% |
| CN(C)c1cc(NC(=O)CNC(C)(C)C)c(O)c2c1C[C@H]1C[C@H]3[C@H](N(C)C)C(O)=C(C(N)=O)C(=O)[C@@]3(O)C(O)=C1C2=O | Mycobacteroides abscessus | microbial growth, resazurin | ATCC19977 | – | IC50 | 0.28 µg/mL |
| O/N=c1\cc2n(-c3ccc(Cl)cc3)c3ccccc3nc-2cc1Nc1ccc(Cl)cc1 | Mycobacteroides abscessus | microbial growth | – | clinical isolate | MIC | > 30 µM |
| C=CC(=O)NC1CCN(c2ncc3ncnc(Nc4ccc(Oc5ccc6c(c5)ncn6C)c(C)c4)c3n2)CC1 | SW837 | cell growth or viability | – | – | EC50 | 21.5 mM |
| C[C@H](NC(=O)CO/N=c1\cc2n(-c3ccc(Cl)cc3)c3ccccc3nc-2cc1Nc1ccc(Cl)cc1)C(=O)O | Mycobacteroides abscessus | microbial growth | – | clinical isolate | MIC | > 30 µM |
| COc1cc(C#CC(=O)C(C)C)ccc1O | Pseudomonas aeruginosa | microbial growth, absorbance | – | 10 µM, 24 h | activity vs control | 94% |
| CN(C)c1cc(NC(=O)Cc2ccncc2)c(O)c2c1C[C@H]1C[C@H]3[C@H](N(C)C)C(O)=C(C(N)=O)C(=O)[C@@]3(O)C(O)=C1C2=O | Mycobacteroides abscessus | microbial growth, resazurin | ATCC19977 | – | IC50 | 0.57 µg/mL |
| O=C(CO/N=c1\cc2n(-c3ccc(Cl)cc3)c3ccccc3nc-2cc1Nc1ccc(Cl)cc1)NCc1ccc2c(c1)CCO2 | Mycobacteroides abscessus | microbial growth | – | clinical isolate | MIC | > 30 µM |
| COc1ccccc1C(=O)C#Cc1ccc(F)c(F)c1 | Pseudomonas aeruginosa | microbial growth, absorbance | – | 100 µM, 24 h | activity vs control | 83% |
| CN(C)c1cc(NC(=O)CCc2cccnc2)c(O)c2c1C[C@H]1C[C@H]3[C@H](N(C)C)C(O)=C(C(N)=O)C(=O)[C@@]3(O)C(O)=C1C2=O | Mycobacteroides abscessus | microbial growth, resazurin | ATCC19977 | – | IC50 | 5.63 µg/mL |
| CCCCC[C@H](O)CC(=O)CCc1ccc(O)c(OC)c1 | Pseudomonas aeruginosa | microbial growth, absorbance | – | 10 µM, 24 h | activity vs control | 99% |
| CN(C)c1cc(NC(=O)Cc2cscn2)c(O)c2c1C[C@H]1C[C@H]3[C@H](N(C)C)C(O)=C(C(N)=O)C(=O)[C@@]3(O)C(O)=C1C2=O | Mycobacteroides abscessus | microbial growth, resazurin | ATCC19977 | – | IC50 | 0.23 µg/mL |
| C=C(F)C(=O)N1CCN(c2nc(OC[C@@H]3CCCN3C)nc3c2CCN(c2cccc4cccc(Cl)c24)C3)C[C@@H]1CC#N | SW837 | cell growth or viability, ATP luminescence | – | 3D culture | IC50 | 5.77 nM |
| CN(C)c1cc(NC(=O)c2ccccc2)c(O)c2c1C[C@H]1C[C@H]3[C@H](N(C)C)C(O)=C(C(N)=O)C(=O)[C@@]3(O)C(O)=C1C2=O | Mycobacteroides abscessus | microbial growth, resazurin | ATCC19977 | – | IC50 | 13.8 µg/mL |
| O=C(NO)c1ccc(CNc2nc3cccc(-c4ccc5c(c4)OCO5)n3n2)cc1 | DU-145 | cell growth or viability, SRB | – | – | GI50 | 470 nM |
